In ChEMBL document CHEMBL1153439, “Design, synthesis, antimicrobial activity and molecular modeling studies of novel benzofuroxan derivatives against Staphylococcus aureus” (2009):
In brackets after ≈: the same amount, converted by molar mass.

Columns and labels:
Assay type in all cases: functional
Staphylococcus aureus [1] = test: Antibacterial activity against Staphylococcus aureus ATCC 25923 after 18 hrs by broth microdilution method; conditions: ATCC 25923, 18 h
Method in brief: (§1)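 Broth microdilution in Tryptic Soy Broth in 96-well plates, with DMSO as solvent at no more than 5% of the total. Inoculum was set to 0.5 McFarland and diluted in saline and TSB. Plates were incubated 18 h at 35 °C. MIC is the lowest concentration without visible growth. The MIC was determined in two phases, the second narrowing the first.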

Staphylococcus aureus [2] = test: Antibacterial activity against multidrug-resistant Staphylococcus aureus 3SP/R33 after 18 hrs by phase 1 broth microdilution method
Method in brief: (§2)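 Phase I: twofold serial dilutions in Tryptic Soy Broth, 96-well plates, concentrations […]. Stocks in DMSO/TSB 1:10 v/v, with final DMSO 5.0–0.01%. Inoculum was set to 0.5 McFarland, then diluted in saline and TSB. Plates ran 18 h at 35 °C. MIC is the lowest concentration without visible growth, in triplicate. Sterility was read at 24 and 48 h. Ampicillin, chloramphenicol and vancomycin were controls.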

Staphylococcus aureus [3] = test: Antibacterial activity against Staphylococcus aureus ATCC 25923 after 18 hrs by phase 2 broth microdilution method; conditions: ATCC 25923, 18 h
Method in brief: (§3)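 Phase II narrowed the phase I MIC in Tryptic Soy Broth. Stock was made at twice the phase I MIC, then diluted 10% stepwise with TSB through column 11. Final DMSO was 2.5–1.0%. Positive growth control wells received TSB. Inoculum was prepared as in phase I and plates were incubated 18 h at 35 °C.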

Staphylococcus aureus [4] = test: Antibacterial activity against multidrug-resistant vancomycin-intermediate Staphylococcus aureus VISA3 after 18 hrs phase 1 by broth microdilution method; method in brief: as §2
Staphylococcus aureus [5] = test: Antibacterial activity against multidrug-resistant Staphylococcus aureus 3SP/R33 after 18 hrs by phase 2 broth microdilution method; method in brief: as §3
Staphylococcus aureus [6] = test: Antibacterial activity against Staphylococcus aureus ATCC 25923 after 18 hrs by phase 1 broth microdilution method; conditions: ATCC 25923, 18 h; method in brief: as §2
Staphylococcus aureus [7] = test: Antibacterial activity against multidrug-resistant vancomycin-intermediate Staphylococcus aureus VISA3 after 18 hrs phase 2 by broth microdilution method; method in brief: as §3
Staphylococcus aureus [8] = test: Antibacterial activity against multidrug-resistant vancomycin-intermediate Staphylococcus aureus VISA3 after 18 hrs by broth microdilution method; method in brief: as §1
Staphylococcus aureus [9] = test: Antibacterial activity against multidrug-resistant Staphylococcus aureus 3SP/R33 after 18 hrs by broth microdilution method; method in brief: as §1

| SMILES | MIC (Staphylococcus aureus [1]) | MIC (Staphylococcus aureus [2]) | MIC (Staphylococcus aureus [3]) | MIC (Staphylococcus aureus [4]) | MIC (Staphylococcus aureus [5]) | MIC (Staphylococcus aureus [6]) | MIC (Staphylococcus aureus [7]) | MIC (Staphylococcus aureus [8]) | MIC (Staphylococcus aureus [9]) |
| --- | --- | --- | --- | --- | --- | --- | --- | --- | --- |
| CC1(C)S[C@@H]2[C@H](NC(=O)[C@H](N)c3ccccc3)C(=O)N2[C@H]1C(=O)O [AMPICILLIN] | 0.1 mg/L (≈ 0.286 µM) | – | – | – | – | – | – | – | – |
| O=C(N/N=C/c1ccc2c(c1)no[n+]2[O-])c1ccc(O)cc1 | – | 20 mg/L (≈ 67.1 µM) | 26.2 mg/L (≈ 87.8 µM) | 20 mg/L (≈ 67.1 µM) | 26.2 mg/L (≈ 87.8 µM) | 20 mg/L (≈ 67.1 µM) | 26.2 mg/L (≈ 87.8 µM) | – | – |
| COc1ccc(C(=O)N/N=C/c2ccc3c(c2)no[n+]3[O-])cc1 | – | 10 mg/L (≈ 32 µM) | 16.2 mg/L (≈ 51.9 µM) | 10 mg/L (≈ 32 µM) | 16.2 mg/L (≈ 51.9 µM) | 10 mg/L (≈ 32 µM) | 16.2 mg/L (≈ 51.9 µM) | – | – |
| CC(=O)c1ccc(C(=O)N/N=C/c2ccc3c(c2)no[n+]3[O-])cc1 | – | 20 mg/L (≈ 61.7 µM) | 21.2 mg/L (≈ 65.4 µM) | 20 mg/L (≈ 61.7 µM) | 21.2 mg/L (≈ 65.4 µM) | 20 mg/L (≈ 61.7 µM) | 21.2 mg/L (≈ 65.4 µM) | – | – |
| O=C(N/N=C/c1ccc2c(c1)no[n+]2[O-])c1ccc(I)cc1 | – | 20 mg/L (≈ 49 µM) | 23.6 mg/L (≈ 57.8 µM) | 20 mg/L (≈ 49 µM) | 23.6 mg/L (≈ 57.8 µM) | 20 mg/L (≈ 49 µM) | 23.6 mg/L (≈ 57.8 µM) | – | – |
| CN(C)c1ccc(C(=O)N/N=C/c2ccc3c(c2)no[n+]3[O-])cc1 | – | > 80 mg/L | – | > 80 mg/L | – | > 80 mg/L | – | – | – |
| O=C(N[C@H](CO)[C@H](O)c1ccc([N+](=O)[O-])cc1)C(Cl)Cl [CHLORAMPHENICOL] | 2 mg/L (≈ 6.19 µM) | – | – | – | – | – | – | 32 mg/L (≈ 99 µM) | 32 mg/L (≈ 99 µM) |
| O=C(N/N=C/c1ccc2c(c1)no[n+]2[O-])c1ccc(Br)cc1 | – | 10 mg/L (≈ 27.7 µM) | 18 mg/L (≈ 49.8 µM) | 10 mg/L (≈ 27.7 µM) | 18 mg/L (≈ 49.8 µM) | 10 mg/L (≈ 27.7 µM) | 18 mg/L (≈ 49.8 µM) | – | – |
| O=C(N/N=C/c1ccc2c(c1)no[n+]2[O-])c1ccccc1 | – | 10 mg/L (≈ 35.4 µM) | 16.2 mg/L (≈ 57.4 µM) | 10 mg/L (≈ 35.4 µM) | 16.2 mg/L (≈ 57.4 µM) | 10 mg/L (≈ 35.4 µM) | 16.2 mg/L (≈ 57.4 µM) | – | – |
| Cc1ccc(C(=O)N/N=C/c2ccc3c(c2)no[n+]3[O-])cc1 | – | 20 mg/L (≈ 67.5 µM) | 21 mg/L (≈ 70.9 µM) | 20 mg/L (≈ 67.5 µM) | 21 mg/L (≈ 70.9 µM) | 20 mg/L (≈ 67.5 µM) | 21 mg/L (≈ 70.9 µM) | – | – |
| O=C(N/N=C/c1ccc2c(c1)no[n+]2[O-])c1ccc(Cl)cc1 | – | 10 mg/L (≈ 31.6 µM) | 15.3 mg/L (≈ 48.3 µM) | 10 mg/L (≈ 31.6 µM) | 15.3 mg/L (≈ 48.3 µM) | 10 mg/L (≈ 31.6 µM) | 15.3 mg/L (≈ 48.3 µM) | – | – |
| Nc1ccc(C(=O)N/N=C/c2ccc3c(c2)no[n+]3[O-])cc1 | – | 10 mg/L (≈ 33.6 µM) | 15.3 mg/L (≈ 51.5 µM) | 10 mg/L (≈ 33.6 µM) | 15.3 mg/L (≈ 51.5 µM) | 10 mg/L (≈ 33.6 µM) | 15.3 mg/L (≈ 51.5 µM) | – | – |
| O=C(N/N=C/c1ccc2c(c1)no[n+]2[O-])c1ccc(F)cc1 | – | 10 mg/L (≈ 33.3 µM) | 14.6 mg/L (≈ 48.6 µM) | 10 mg/L (≈ 33.3 µM) | 14.6 mg/L (≈ 48.6 µM) | 10 mg/L (≈ 33.3 µM) | 14.6 mg/L (≈ 48.6 µM) | – | – |
| O=C(N/N=C/c1ccc2c(c1)no[n+]2[O-])c1ccc(C(F)(F)F)cc1 | – | 10 mg/L (≈ 28.6 µM) | 13.1 mg/L (≈ 37.4 µM) | 10 mg/L (≈ 28.6 µM) | 13.1 mg/L (≈ 37.4 µM) | 10 mg/L (≈ 28.6 µM) | 13.1 mg/L (≈ 37.4 µM) | – | – |
| N#Cc1ccc(C(=O)N/N=C/c2ccc3c(c2)no[n+]3[O-])cc1 | – | 20 mg/L (≈ 65.1 µM) | 26.2 mg/L (≈ 85.3 µM) | 20 mg/L (≈ 65.1 µM) | 26.2 mg/L (≈ 85.3 µM) | 20 mg/L (≈ 65.1 µM) | 26.2 mg/L (≈ 85.3 µM) | – | – |
| NS(=O)(=O)c1ccc(C(=O)N/N=C/c2ccc3c(c2)no[n+]3[O-])cc1 | – | > 80 mg/L | – | > 80 mg/L | – | > 80 mg/L | – | – | – |
